Laboratory results as given in ChEMBL document CHEMBL3758120, “Synthesis and Mechanism Studies of 1,3-Benzoazolyl Substituted Pyrrolo[2,3-b]pyrazine Derivatives as Nonintercalative Topoisomerase II Catalytic Inhibitors” (J Med Chem, 2016).
Active and inactive are the calls of the source. The rule behind the calls is not given here.

Legend:
HL-60 [1] = assay: Induction of apoptosis in human HL60 cells assessed as late apoptotic cells at 2 uM after 12 hrs by annexin V-FITC/propidium iodide staining-based flow cytometric analysis (reference value: 0.17 to 0.18%); type: functional
Outline: (§1)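 HL-60 cells at 5.0 × 10^5 cells/ml treated for 12 h (0.5–2 μM) or 24 h (0.25–1 μM), washed twice in cold PBS, resuspended in binding buffer, stained with annexin V-FITC and propidium iodide for 15 min in the dark, analysed by flow cytometry within 1 h; quadrants define live, early and late apoptotic cells. Three repeats.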

[2] = Antiproliferative activity against human HL60/MX2 cells after 48 hrs by MTT assay; type: functional, cell-based; conditions: HL60/MX2, 48 h
Outline: (§2)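 Cells seeded at 5000 per well and left overnight, then exposed to increasing concentrations (0-50 μM) for 48 h. […] HL-60/MX2 is a mitoxantrone-selected HL-60 derivative with reduced Topo IIα/β.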

[3] = target: T1, DNA topoisomerase 1 (Homo sapiens) (UniProt P11387); assay: Inhibition of recombinant human topoisomerase 1-mediated relaxation of supercoiled pBR322 DNA at 50 uM incubated for 30 mins by agarose gel electrophoresis
T1 sequence (whole entry): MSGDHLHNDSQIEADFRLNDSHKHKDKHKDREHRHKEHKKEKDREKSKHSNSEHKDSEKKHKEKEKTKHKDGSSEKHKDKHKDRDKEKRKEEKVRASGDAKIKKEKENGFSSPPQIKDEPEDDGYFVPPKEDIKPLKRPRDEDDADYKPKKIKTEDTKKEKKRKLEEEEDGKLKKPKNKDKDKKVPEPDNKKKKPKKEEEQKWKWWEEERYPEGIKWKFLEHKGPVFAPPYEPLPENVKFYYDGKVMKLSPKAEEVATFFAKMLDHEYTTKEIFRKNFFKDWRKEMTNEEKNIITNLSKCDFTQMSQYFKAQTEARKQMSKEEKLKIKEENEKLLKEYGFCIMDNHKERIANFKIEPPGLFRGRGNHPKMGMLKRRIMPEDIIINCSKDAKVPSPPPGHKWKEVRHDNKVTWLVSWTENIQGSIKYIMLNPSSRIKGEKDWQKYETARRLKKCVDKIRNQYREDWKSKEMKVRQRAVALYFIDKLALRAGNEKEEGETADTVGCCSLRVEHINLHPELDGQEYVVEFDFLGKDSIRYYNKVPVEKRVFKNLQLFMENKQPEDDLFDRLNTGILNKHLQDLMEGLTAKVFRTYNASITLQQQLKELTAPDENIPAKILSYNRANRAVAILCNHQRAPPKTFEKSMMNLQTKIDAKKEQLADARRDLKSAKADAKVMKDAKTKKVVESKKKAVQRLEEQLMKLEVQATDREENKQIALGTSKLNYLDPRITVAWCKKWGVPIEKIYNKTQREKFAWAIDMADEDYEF
Outline: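 Supercoiled pBR322 relaxed by Topo I with compound, incubated 30 min at 37 °C, stopped with 1% SDS dye, run on 1% agarose 1 h at 90 V in TAE, stained and imaged under UV; camptothecin as reference.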

HL-60 [4] = assay: Induction of apoptosis in human HL60 cells assessed as dead cells at 1 uM after 24 hrs by annexin V-FITC/propidium iodide staining-based flow cytometric analysis (reference value: 0.12%); type: functional
HL-60 [5] = assay: Induction of apoptosis in human HL60 cells assessed as dead cells at 0.5 uM after 24 hrs by annexin V-FITC/propidium iodide staining-based flow cytometric analysis (reference value: 0.12%); type: functional
HL-60 [6] = assay: Induction of apoptosis in human HL60 cells assessed as viable cells at 1 uM after 24 hrs by annexin V-FITC/propidium iodide staining-based flow cytometric analysis (reference value: 97.75%); type: functional; conditions: HL-60, 24 h, read-out: Activity; outline: as §1
HL-60 [7] = assay: Induction of apoptosis in human HL60 cells assessed as late apoptotic cells at 0.5 uM after 24 hrs by annexin V-FITC/propidium iodide staining-based flow cytometric analysis (reference value: 1.64%); type: functional; outline: as §1
HL-60 [8] = assay: Induction of apoptosis in human HL60 cells assessed as early apoptotic cells at 0.5 uM after 24 hrs by annexin V-FITC/propidium iodide staining-based flow cytometric analysis (reference value: 0.5%); type: functional; outline: as §1
HL-60 [9] = assay: Induction of apoptosis in human HL60 cells assessed as late apoptotic cells at 0.25 uM after 24 hrs by annexin V-FITC/propidium iodide staining-based flow cytometric analysis (reference value: 1.64%); type: functional; outline: as §1
HL-60 [10] = assay: Induction of apoptosis in human HL60 cells assessed as dead cells at 1 uM after 12 hrs by annexin V-FITC/propidium iodide staining-based flow cytometric analysis (reference value: 0.12 to 0.15%); type: functional
K562 = assay: Antiproliferative activity against human K562 cells after 48 hrs by MTT assay; type: functional, cell-based; conditions: K562, 48 h; outline: as §2
[11] = target: DNA topoisomerase 2-alpha (Homo sapiens, UniProt P11388); assay: Inhibition of purified human topoisomerase 2 catalytic activity using supercoiled pBR322 DNA as substrate assessed as inhibition of etoposide-induced linear DNA formation at 20 uM pre-incubated before etoposide addition by agarose gel electrophoresis
Outline: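 Human Topo II (6 units) with 0.1 μg supercoiled pBR322 in 50 mM Tris-HCl pH 8.0, 150 mM NaCl, 10 mM MgCl2, 2 mM ATP, 0.5 mM DTT, 30 μg/ml BSA; compounds at 20 μM, etoposide 100 μM. After 6 min at 37 °C, complexes trapped with SDS then EDTA, proteinase K 30 min at 45 °C, heated 72 °C 2 min, run on 1% agarose; linear DNA scored. Antagonism tested by compound pretreatment before etoposide.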

HL-60 [12] = assay: Induction of apoptosis in human HL60 cells assessed as viable cells at 0.5 uM after 24 hrs by annexin V-FITC/propidium iodide staining-based flow cytometric analysis (reference value: 97.75%); type: functional; conditions: HL-60, 24 h, read-out: Activity; outline: as §1
HEK293 = assay: Cytotoxicity against HEK293 cells after 48 hrs by MTT assay; type: cell-based; conditions: Homo sapiens, HEK293, 48 h
HL-60 [13] = assay: Induction of apoptosis in human HL60 cells assessed as dead cells at 2 uM after 12 hrs by annexin V-FITC/propidium iodide staining-based flow cytometric analysis (reference value: 0.12 to 0.15%); type: functional
HL-60 [14] = assay: Induction of apoptosis in human HL60 cells assessed as early apoptotic cells at 0.25 uM after 24 hrs by annexin V-FITC/propidium iodide staining-based flow cytometric analysis (reference value: 0.5%); type: functional; outline: as §1
HL-60 [15] = assay: Induction of apoptosis in human HL60 cells assessed as early apoptotic cells at 1 uM after 12 hrs by annexin V-FITC/propidium iodide staining-based flow cytometric analysis (reference value: 0.38 to 0.55%); type: functional; outline: as §1
HL-60 [16] = assay: Induction of apoptosis in human HL60 cells assessed as early apoptotic cells at 2 uM after 12 hrs by annexin V-FITC/propidium iodide staining-based flow cytometric analysis (reference value: 0.38 to 0.55%); type: functional; outline: as §1
Raji = assay: Antiproliferative activity against human Raji cells after 48 hrs by MTT assay; type: functional, cell-based; outline: as §2
[17] = Antiproliferative activity against human MDA-MB-201 cells after 48 hrs by MTT assay; type: functional, cell-based; outline: as §2
HL-60 [18] = assay: Induction of apoptosis in human HL60 cells assessed as late apoptotic cells at 0.5 uM after 12 hrs by annexin V-FITC/propidium iodide staining-based flow cytometric analysis (reference value: 0.17 to 0.18%); type: functional; outline: as §1

DNA topoisomerase 2-alpha, sequence (P11388 whole entry): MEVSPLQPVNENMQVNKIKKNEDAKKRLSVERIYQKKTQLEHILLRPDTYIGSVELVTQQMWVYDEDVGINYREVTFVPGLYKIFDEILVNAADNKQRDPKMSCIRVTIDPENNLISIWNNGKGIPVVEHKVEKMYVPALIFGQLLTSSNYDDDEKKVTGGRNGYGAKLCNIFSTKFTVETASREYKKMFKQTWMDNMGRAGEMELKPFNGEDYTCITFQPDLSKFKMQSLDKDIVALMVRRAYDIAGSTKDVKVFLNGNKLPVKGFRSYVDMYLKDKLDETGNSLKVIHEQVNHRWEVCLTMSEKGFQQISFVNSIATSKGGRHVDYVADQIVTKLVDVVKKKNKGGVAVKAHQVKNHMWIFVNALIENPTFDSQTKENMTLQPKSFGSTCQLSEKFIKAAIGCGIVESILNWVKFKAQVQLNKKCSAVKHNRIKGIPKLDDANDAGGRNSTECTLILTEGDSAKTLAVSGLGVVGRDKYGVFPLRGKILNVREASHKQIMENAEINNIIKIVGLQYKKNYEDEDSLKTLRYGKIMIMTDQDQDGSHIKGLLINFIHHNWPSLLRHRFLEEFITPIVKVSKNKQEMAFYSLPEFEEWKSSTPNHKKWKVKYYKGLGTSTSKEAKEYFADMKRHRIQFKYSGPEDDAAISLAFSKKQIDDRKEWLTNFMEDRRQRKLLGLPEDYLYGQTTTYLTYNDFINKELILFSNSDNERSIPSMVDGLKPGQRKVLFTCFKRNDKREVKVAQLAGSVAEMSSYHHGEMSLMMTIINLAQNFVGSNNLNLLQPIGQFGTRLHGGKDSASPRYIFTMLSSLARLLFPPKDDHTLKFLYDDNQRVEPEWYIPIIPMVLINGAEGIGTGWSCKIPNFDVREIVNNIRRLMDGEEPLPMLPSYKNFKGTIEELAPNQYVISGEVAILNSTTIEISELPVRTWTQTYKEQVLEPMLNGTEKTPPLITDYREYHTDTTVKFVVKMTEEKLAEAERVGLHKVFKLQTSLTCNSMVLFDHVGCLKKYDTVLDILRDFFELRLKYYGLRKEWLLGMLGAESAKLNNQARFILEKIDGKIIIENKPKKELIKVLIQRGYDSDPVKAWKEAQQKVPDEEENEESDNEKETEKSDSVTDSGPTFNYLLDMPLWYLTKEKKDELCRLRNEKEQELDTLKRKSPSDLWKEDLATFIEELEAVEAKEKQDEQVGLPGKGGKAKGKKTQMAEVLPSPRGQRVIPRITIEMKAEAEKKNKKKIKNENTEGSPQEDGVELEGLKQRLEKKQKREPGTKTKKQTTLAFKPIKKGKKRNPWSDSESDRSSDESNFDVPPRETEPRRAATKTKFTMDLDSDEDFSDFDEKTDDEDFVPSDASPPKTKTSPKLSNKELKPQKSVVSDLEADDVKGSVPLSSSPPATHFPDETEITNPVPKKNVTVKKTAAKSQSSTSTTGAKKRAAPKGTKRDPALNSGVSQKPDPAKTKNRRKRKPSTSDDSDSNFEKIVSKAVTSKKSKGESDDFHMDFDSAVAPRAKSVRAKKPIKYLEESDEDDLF

Compound | Activity (HL-60 [1]) | IC50 [2] | inhibition [3] | Activity (HL-60 [4]) | Activity (HL-60 [5]) | viability at 1 µM (HL-60 [6]) | Activity (HL-60 [7]) | Activity (HL-60 [8]) | Activity (HL-60 [9]) | Activity (HL-60 [10]) | IC50 (K562) | inhibition [11] | viability at 0.5 µM (HL-60 [12]) | IC50 (HEK293) | Activity (HL-60 [13]) | Activity (HL-60 [14]) | Activity (HL-60 [15]) | Activity (HL-60 [16]) | IC50 (Raji) | IC50 [17] | other results
CN(C)CCCCn1c(N)c(-c2nc3ccccc3[nH]2)c2nc(C#N)c(C#N)nc21 | 64.15% | 1780 nM | inactive | 8.31% | 2.28% | 0.65% | 79.38% | 4.45% | 0.42% | 0.11% | 1430 nM | Active | 13.9% | 4160 nM | 1.96% | 0.54% | 0.82% | 5.8% | 2560 nM | 530 nM | Activity (HL-60 [18]): 0.21%
CCN(CC)CCCCn1c(N)c(-c2nc3ccccc3[nH]2)c2nc(C#N)c(C#N)nc21 | 46.73% | 1550 nM | inactive | 12.63% | 0.43% | 32.9% | 17.65% | 3.24% | 0.41% | 0.25% | 1440 nM | Active | 78.7% | 5370 nM | 1.36% | 0.35% | 1.39% | 6.62% | 2640 nM | 640 nM | Activity (HL-60 [18]): 0.21%
